Columns and labels:
[1] = biological target: Insulin-like growth factor 2 receptor ([…], cation-independent mannose-6-phosphate receptor, CI-MPR; hIGF-IIR) (Homo sapiens, UniProt P11717); experiment: Binding affinity to CI-M6PR
How it was run: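 Competitive displacement ELISA: biotinylated CI-M6PR bound to pentamannose 6-phosphate adsorbed on microtiter wells, challenged with increasing analog concentrations. Remaining bound receptor detected with streptavidin/peroxidase and o-phenylenediamine substrate by optical density. IC50 taken from dose-inhibition curves. Mean of triplicates from one experiment, confirmed in two further experiments.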

[2] = test system: MCF7; experiment: Cytotoxicity against human MCF7 cells up to 100 uM by MTT assay; type: cell-based
How it was run: (§1)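 Human fibroblasts, MCF7 and MDA-MB-231 cells exposed in culture medium for 4 days to increasing concentrations up to 100 µM, with untreated controls. Proliferation read by MTT assay. Triplicates from one experiment, confirmed in two further experiments.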

[3] = Cytotoxicity against human fibroblast up to 100 uM after 4 days by MTT assay; type: cell-based; conditions: 96 h; how it was run: as §1
[4] = test system: Serum; experiment: Stability in human serum after 2 days; type: ADME, cell-free; conditions: 48 h
How it was run: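 Analogs incubated 2 days at 37 °C with 75% human serum or without serum. Residual capacity to inhibit biotinylated CI-M6PR binding to plate-adsorbed pentamannose 6-phosphate was then assayed. Result expressed relative to day-0 controls with or without serum, set as 100%. Mean ± standard deviations of triplicates, confirmed in two further experiments.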

[5] = test system: MDA-MB-231; experiment: Cytotoxicity against human MDA-MB-231 cells up to 100 uM by MTT assay; type: cell-based; how it was run: as §1

Chain of UniProt P11717 (P11717 whole entry, looked up): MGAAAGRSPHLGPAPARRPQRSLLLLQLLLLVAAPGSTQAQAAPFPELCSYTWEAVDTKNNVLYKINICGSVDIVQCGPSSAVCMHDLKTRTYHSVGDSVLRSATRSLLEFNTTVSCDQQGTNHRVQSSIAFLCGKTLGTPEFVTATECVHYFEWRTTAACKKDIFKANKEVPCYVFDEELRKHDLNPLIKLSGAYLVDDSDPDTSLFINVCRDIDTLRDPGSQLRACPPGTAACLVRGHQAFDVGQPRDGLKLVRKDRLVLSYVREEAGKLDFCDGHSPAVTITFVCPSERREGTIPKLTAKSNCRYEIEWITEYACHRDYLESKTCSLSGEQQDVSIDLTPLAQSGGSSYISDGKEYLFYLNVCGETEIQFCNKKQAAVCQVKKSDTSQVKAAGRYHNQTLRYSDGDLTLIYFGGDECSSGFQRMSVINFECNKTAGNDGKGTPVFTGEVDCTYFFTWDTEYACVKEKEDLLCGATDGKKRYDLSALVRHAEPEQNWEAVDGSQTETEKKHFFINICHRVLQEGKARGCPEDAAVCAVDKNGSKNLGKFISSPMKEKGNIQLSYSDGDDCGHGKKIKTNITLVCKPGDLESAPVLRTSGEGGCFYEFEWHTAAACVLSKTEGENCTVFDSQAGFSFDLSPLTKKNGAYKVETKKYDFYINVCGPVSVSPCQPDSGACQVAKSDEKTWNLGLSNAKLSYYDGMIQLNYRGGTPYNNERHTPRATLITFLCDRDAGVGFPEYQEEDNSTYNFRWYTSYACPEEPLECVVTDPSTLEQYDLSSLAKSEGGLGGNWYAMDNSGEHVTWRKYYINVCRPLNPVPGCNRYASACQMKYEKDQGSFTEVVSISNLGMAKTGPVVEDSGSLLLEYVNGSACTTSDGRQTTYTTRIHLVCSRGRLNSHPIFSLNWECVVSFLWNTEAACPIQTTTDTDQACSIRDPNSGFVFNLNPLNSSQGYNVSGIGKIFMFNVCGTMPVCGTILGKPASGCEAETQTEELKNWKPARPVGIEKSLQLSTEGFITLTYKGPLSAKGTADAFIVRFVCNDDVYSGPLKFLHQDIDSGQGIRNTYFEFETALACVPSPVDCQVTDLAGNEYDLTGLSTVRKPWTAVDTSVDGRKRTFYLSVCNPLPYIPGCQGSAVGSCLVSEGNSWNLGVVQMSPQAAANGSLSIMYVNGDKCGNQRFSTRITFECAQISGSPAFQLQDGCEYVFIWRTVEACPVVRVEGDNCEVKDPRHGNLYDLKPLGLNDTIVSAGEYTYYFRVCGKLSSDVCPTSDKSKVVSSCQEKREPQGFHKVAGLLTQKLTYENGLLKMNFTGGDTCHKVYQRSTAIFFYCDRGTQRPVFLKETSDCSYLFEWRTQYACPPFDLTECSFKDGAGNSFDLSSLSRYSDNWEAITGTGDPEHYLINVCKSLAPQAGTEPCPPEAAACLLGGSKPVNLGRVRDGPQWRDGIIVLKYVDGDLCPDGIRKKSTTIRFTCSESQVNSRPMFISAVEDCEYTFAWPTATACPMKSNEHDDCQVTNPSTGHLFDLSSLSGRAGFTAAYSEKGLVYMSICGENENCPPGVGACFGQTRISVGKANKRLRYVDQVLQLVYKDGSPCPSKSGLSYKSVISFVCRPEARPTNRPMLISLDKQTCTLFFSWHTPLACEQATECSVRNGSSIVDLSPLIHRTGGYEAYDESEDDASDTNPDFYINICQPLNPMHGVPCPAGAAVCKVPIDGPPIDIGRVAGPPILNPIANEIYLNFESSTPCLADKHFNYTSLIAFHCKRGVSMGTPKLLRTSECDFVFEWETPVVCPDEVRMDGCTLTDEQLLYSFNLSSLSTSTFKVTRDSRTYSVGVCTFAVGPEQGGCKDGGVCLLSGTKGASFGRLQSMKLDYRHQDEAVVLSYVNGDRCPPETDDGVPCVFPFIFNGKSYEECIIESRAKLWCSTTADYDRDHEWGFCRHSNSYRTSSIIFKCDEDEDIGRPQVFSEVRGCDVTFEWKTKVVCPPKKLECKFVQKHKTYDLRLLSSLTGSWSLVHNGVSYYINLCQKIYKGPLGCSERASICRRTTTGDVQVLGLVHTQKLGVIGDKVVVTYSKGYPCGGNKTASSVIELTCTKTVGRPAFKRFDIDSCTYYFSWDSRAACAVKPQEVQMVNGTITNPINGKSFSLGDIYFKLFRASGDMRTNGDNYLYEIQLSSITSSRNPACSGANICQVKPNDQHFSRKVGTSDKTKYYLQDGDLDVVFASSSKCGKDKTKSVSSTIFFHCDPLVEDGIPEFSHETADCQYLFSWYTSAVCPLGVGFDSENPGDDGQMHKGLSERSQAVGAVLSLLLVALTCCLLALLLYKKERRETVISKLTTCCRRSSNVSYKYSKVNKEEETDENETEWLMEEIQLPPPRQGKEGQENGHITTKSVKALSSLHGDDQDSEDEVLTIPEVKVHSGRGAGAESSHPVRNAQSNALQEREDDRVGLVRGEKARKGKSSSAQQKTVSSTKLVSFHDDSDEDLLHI

IC50 [1] [µM] | Stability [4] | SMILES | Activity [2] | Activity [3] | Activity [5]
23 |  | O=P(O)(O)OC[C@H]1OC(O)[C@@H](O)[C@@H](O)[C@@H]1O (stereo partly specified) |  |  | 
150 | Stable | CO[C@H]1O[C@H](CCS(=O)(=O)[O-])[C@@H](O)[C@H](O)[C@@H]1O.[Na+] | Not Active | Not Active | Not Active
71 | Stable | CO[C@H]1O[C@H](/C=C/S(=O)(=O)[O-])[C@@H](O)[C@H](O)[C@@H]1O.[Na+] | Not Active | Not Active | Not Active

SMILES | IC50 [1] [µM] | Stability [4] | Activity [2] | Activity [3] | Activity [5]
CO[C@H]1O[C@H](/C=C/P(=O)([O-])[O-])[C@@H](O)[C@H](O)[C@@H]1O.[Na+].[Na+] | 22 | Stable | Not Active | Not Active | Not Active

Source: ChEMBL document CHEMBL1152259, “Synthesis of new sulfonate and phosphonate derivatives for cation-independent mannose 6-phosphate receptor targeting” (Bioorg Med Chem Lett, 2008)
